The source made the active and inactive calls. The calls are words filed in the database; no cut-off is given here.
How the values were obtained:
[1] = (§1) Cytotoxicity against human HepG2 cells assessed as cell viability after 72 hrs by MTT assay; assay type: cell-based; conditions: HepG2 cells
Method in brief: (§2)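 Cells were kept in RPMI with 10% FBS. 5×10^3 cells/well were settled 24 h, then exposed to compound from DMSO (final <0.5%): CHO for 24 h, HepG2 for 72 h, in duplicate. Wells were checked for precipitate. MTT was added for 2 h at 37 °C, formazan dissolved in DMSO, and A570 read (630 nm reference). Viability is % of untreated cells; CC50 from non-linear regression, mean of three experiments.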

Plasmodium falciparum [2] = assay: Antiplasmodial activity against multi-drug resistant Plasmodium falciparum K1 infected in human erythrocytes assessed as parasite growth inhibition after 72 hrs by SYBR Green I dye-based fluorescence assay; assay type: functional, organism-based
[3] = Cytotoxicity against human HepG2 cells expressing CD81 assessed as cell viability after 72 hrs by CellTiter-glo assay; assay type: cell-based
Plasmodium yoelii = assay: Antiplasmodial activity against liver stage of Plasmodium yoelii 17X NL sporozoites infected in human HepG2 cells expressing CD81 after 48 hrs by DAPI staining-based immunofluorescence analysis; assay type: functional, organism-based; conditions: HepG2, 48 h
Method in brief: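 HepG2/CD81 cells were grown in D-MEM with 10% FBS. 25×10^3 cells/well went on collagen-coated wells; after 24 h they received compound and 5000 P. yoelii sporozoites together, then were spun 900 × g for 10 min at 4 °C. Treatment was renewed at 3 h and 24 h. At 48 h cells were methanol-fixed, stained with anti-HSP70 immunofluorescence, and parasites counted by microscopy. IC50 is 50% fewer parasites than in 0.5% DMSO controls.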

[4] = Selectivity index, ratio of CC50 for human HepG2 cells expressing CD81 to IC50 for liver stage of Plasmodium yoelii 17X NL sporozoites infected in human HepG2 cells expressing CD81; assay type: functional
[5] = Selectivity index, ratio of CC50 for human HepG2 cells to IC50 for multi-drug resistant Plasmodium falciparum K1 infected in human erythrocytes
HepG2 = assay: as §1; assay type: cell-based; conditions: hepg2, 72 h; method in brief: as §2
Salmonella typhimurium [6] = assay: Mutagenicity in Salmonella typhimurium TA97A at 2.5 mM after 1 hr by Ames test in absence of S9 fraction; assay type: toxicity, organism-based; conditions: salmonella enterica subsp. enterica serovar typhimurium, 2500 µM
Method in brief: (§3)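 Tester strains were grown overnight in nutrient broth. 0.1 mL culture was incubated 1 h at 37 °C with shaking with compound (2.5–25 mM DMSO solutions), with or without 4% S9 mix. Top agar was added and the mix plated on Vogel-Bonner agar. Revertants were counted after 48 h at 37 °C in the dark. A twofold rise over spontaneous revertants counts as mutagenic.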

Salmonella typhimurium [7] = assay: Mutagenicity in Salmonella typhimurium TA100 at 2.5 mM after 1 hr by Ames test in absence of S9 fraction; assay type: toxicity, organism-based; conditions: salmonella enterica subsp. enterica serovar typhimurium, 2500 µM; method in brief: as §3
[8] = Cytotoxicity against CHO cells assessed as cell viability after 24 hrs by MTT assay; assay type: cell-based, Cricetulus griseus; conditions: chinese hamster; method in brief: as §2
Plasmodium falciparum [9] = assay: Antiplasmodial activity against multi-drug resistant Plasmodium falciparum K1 infected in human erythrocytes assessed as parasite growth inhibition after 72 hrs by SYBR Green I dye-based fluorescence assay in presence of ascorbic acid; assay type: functional, organism-based; conditions: K1, 72 h
Method in brief: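 Same SYBR Green I 72 h growth assay on the K1 strain (2% haematocrit, 1% parasitaemia, 37 °C, 6% CO2/14% O2/80% N2, DMSO <0.5%), with 800 µM ascorbic acid in the medium as radical trap. Duplicates; artesunate as positive control; IC50 derived.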

[10] = Inhibition of Plasmodium falciparum DHFR after 48 hrs
Method in brief: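 Recombinant S. cerevisiae whose own DHFR is replaced by the P. falciparum DHFR domain was used. 1×10^4 cells were grown in YEPD with compound from DMSO (final <0.5%) at 30 °C for 48 h, in duplicate. Growth was read as A660. IC50 (50% growth inhibition) came from non-linear regression.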

[11] = Genotoxicity in DNA (unknown origin) incubated for 24 hrs in dark condition by methyl green displacement assay
Method in brief: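 DNA-methyl green (4 mg in 20 mL 0.05 M Tris-HCl pH 7.5 with 7.5 mmol/L MgSO4) was shaken 24 h at 37 °C. It was then added to compound from DMSO (final <0.5%). A630 was read, and read again after 24 h at room temperature in the dark. DC50 is the concentration displacing 50% of methyl green.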

Plasmodium falciparum [12] = assay: Antiplasmodial activity against multi-drug resistant Plasmodium falciparum K1 infected in human erythrocytes assessed as depolarization of mitochondrial membrane at IC50 after 20 mins by flow cytometric analysis; assay type: functional, organism-based
[13] = Plasmodium falciparum, K1, 72 h, read-out: IC50

| Compound | CC50 at 72 h [1] [µM] | IC50 (Plasmodium falciparum [2]; [13]) [µM] | other results |
| --- | --- | --- | --- |
| CC(C)(C)Nc1nc2cc(-c3ccc(Br)cc3)sc2c(=O)[nH]1 | 1.4 | > 5 | – |
| Cc1ccc(-c2cc3nc(NCc4ccccc4Cl)[nH]c(=O)c3s2)cc1 | 32.6 | > 5 | – |
| COc1cc(NC(C)CCCN)c2ncccc2c1 (stereo not given) [PRIMAQUINE] | – | – | CC50 at 72 h [3]: 6.1 µM; IC50 (Plasmodium yoelii): 1160 nM; Ratio CC50/IC50 [4]: 5.3 |
| CC(C)Nc1nc2cc(-c3ccc(F)cc3)sc2c(=O)[nH]1 | > 25 | 0.5 | Ratio CC50/IC50 [5]: >66 |
| CCCCCN(CCCCC)c1nc2cc(-c3ccc(C)cc3)sc2c(=O)[nH]1 | – | – | CC50 (HepG2): ND(Insoluble); IC50 (Plasmodium falciparum [2]): ND(Insoluble) |
| CCCCNc1nc2cc(-c3ccc(C)cc3)sc2c(=O)[nH]1 | 6 | > 5 | – |
| CCCN(CCC)c1nc2cc(-c3ccc(C)cc3)sc2c(=O)[nH]1 | – | – | CC50 (HepG2): ND(Insoluble); IC50 (Plasmodium falciparum [2]): ND(Insoluble) |
| [N-]=[N+]=[N-].[Na+] [SODIUM AZIDE] | – | – | Activity (Salmonella typhimurium [6]): Toxic; Activity (Salmonella typhimurium [7]): Toxic |
| Cc1ccc(-c2ccc3c(=O)[nH]c(NC(C)(C)C)nc3c2)cc1 | 0.98 | > 5 | Ratio CC50/IC50 [5]: <5.1 |
| CCCCCNc1nc2cc(-c3ccc(C)cc3)sc2c(=O)[nH]1 | 4.2 | > 5 | – |
| COc1cccc2c1C(=O)c1c(O)c3c(c(O)c1C2=O)C[C@@](O)(C(=O)CO)C[C@@H]3O[C@H]1C[C@H](N)[C@H](O)[C@H](C)O1 [DOXORUBICIN] | – | – | CC50 at 24 h [8]: 600 nM |
| CCCCN(C)c1nc2cc(-c3ccc(C)cc3)sc2c(=O)[nH]1 | 3 | > 5 | – |
| COc1ccc(-c2cc3nc(NC(C)(C)C)[nH]c(=O)c3s2)cc1 | 32.3 | > 5 | – |
| COc1ccc(-c2csc3c(=O)[nH]c(NC(C)C)nc23)cc1 | 27.8 | > 5 | – |
| CC(C)Nc1nc2cc(-c3ccc(Br)cc3)sc2c(=O)[nH]1 | 13.4 | 1.7 | Ratio CC50/IC50 [5]: 9 |
| C[C@H]1[C@H](OC(=O)CCC(=O)O)O[C@@H]2O[C@@]3(C)CC[C@H]4[C@H](C)CC[C@@H]1[C@@]24OO3 [ARTESUNATE] | – | – | IC50 (Plasmodium falciparum [9]): 700 nM |
| Cc1ccc(-c2csc3c(=O)[nH]c(NC(C)C)nc23)cc1 | 8.8 | 2.7 | Ratio CC50/IC50 [5]: 3 |
| CCCCCCCNc1nc2cc(-c3ccc(C)cc3)sc2c(=O)[nH]1 | 6.8 | > 5 | – |
| CCc1nc(N)nc(N)c1-c1ccc(Cl)cc1 [PYRIMETHAMINE] | – | – | IC50 [10]: 2.8 µM |
| C[C@H]1c2cccc(O)c2C(=O)C2=C(O)[C@]3(O)C(=O)C(C(N)=O)=C(O)[C@@H](N(C)C)[C@@H]3[C@@H](O)[C@@H]21.O [DOXYCYCLINE] | – | – | Ratio CC50/IC50 [5]: 4 |
| CCCCCCNc1nc2cc(-c3ccc(C)cc3)sc2c(=O)[nH]1 | 10.6 | > 5 | – |
| O=C1C(O)=C([C@H]2CC[C@H](c3ccc(Cl)cc3)CC2)C(=O)c2ccccc21 [ATOVAQUONE] | > 15.6 | – | CC50 at 72 h [3]: 9.5 µM; IC50 (Plasmodium yoelii): 9 nM |
| Cc1ccc(-c2cc3nc(NC(C)c4ccccc4)[nH]c(=O)c3s2)cc1 (stereo not given) | 9.2 | > 5 | – |
| CCCNc1nc2cc(-c3ccc(C)cc3)sc2c(=O)[nH]1 | > 62.5 | > 5 | – |
| CC(C)Nc1nc2c(-c3ccc(Br)cc3)csc2c(=O)[nH]1 | 6.5 | > 5 | – |
| Cc1ccc(-c2cc3nc(N)[nH]c(=O)c3s2)cc1 | – | – | CC50 (HepG2): ND(Insoluble); IC50 (Plasmodium falciparum [2]): ND(Insoluble) |

| Compound | CC50 at 72 h [1] [µM] | IC50 (Plasmodium falciparum [2]; [13]) [µM] | other results |
| --- | --- | --- | --- |
| CC(C)(C)Nc1nc2c(-c3ccc(F)cc3)csc2c(=O)[nH]1 | 2.3 | > 5 | – |
| COc1cccc2c1C(=O)c1c(O)c3c(c(O)c1C2=O)C[C@@](O)(C(C)=O)C[C@@H]3O[C@H]1C[C@H](N)[C@H](O)[C@H](C)O1 [DAUNORUBICIN] | – | – | DC50 [11]: 1000 nM |
| Cc1ccc(-c2cc3nc(NC(C)(C)C)[nH]c(=O)c3s2)cc1 | – | – | Activity (Plasmodium falciparum [12]): inactive |
| Cc1ccc(-c2csc3c(=O)[nH]c(NC(C)(C)C)nc23)cc1 | 1.4 | > 5 | – |
| CC(C)Nc1nc2cc(-c3ccc(Cl)cc3)sc2c(=O)[nH]1 | > 15.6 | 0.6 | Ratio CC50/IC50 [5]: >26 |
| CC(C)(C)Nc1nc2cc(-c3ccc(F)cc3)sc2c(=O)[nH]1 | 5.1 | > 5 | – |
| C[C@@H]1CC[C@H]2[C@@H](C)C(=O)O[C@@H]3O[C@@]4(C)CC[C@@H]1[C@]32OO4 [ARTEMISININ] | – | – | CC50 at 72 h [3]: > 10 µM; IC50 (Plasmodium yoelii): > 10000 nM |
| CC1(C)N=C(N)N=C(N)N1c1ccc(Cl)cc1 [CYCLOGUANIL] | – | – | IC50 [10]: 5 µM |
| Cc1cccc(-c2cc3nc(NC(C)(C)C)[nH]c(=O)c3s2)c1 | 14.1 | 3.6 | Ratio CC50/IC50 [5]: 3 |
| CCCCCCC(C)Nc1nc2cc(-c3ccc(C)cc3)sc2c(=O)[nH]1 (stereo not given) | 19.4 | > 5 | – |
| CCN(CCCl)CCCNc1c2ccc(Cl)cc2nc2ccc(OC)cc12 | – | – | Activity (Salmonella typhimurium [6]): Toxic; Activity (Salmonella typhimurium [7]): Toxic |
| CCCCN(CCCC)c1nc2cc(-c3ccc(C)cc3)sc2c(=O)[nH]1 | – | – | CC50 (HepG2): ND(Insoluble); IC50 (Plasmodium falciparum [2]): ND(Insoluble) |
| CC(C)(C)Nc1nc2cc(-c3ccccc3)sc2c(=O)[nH]1 | 12.5 | 1 | Ratio CC50/IC50 [5]: 10 |
| CCC(CC)Nc1nc2cc(-c3ccc(C)cc3)sc2c(=O)[nH]1 | 101 | > 5 | – |
| CC(C)(C)Nc1nc2cc(-c3ccc(Cl)cc3)sc2c(=O)[nH]1 | – | – | Activity (Plasmodium falciparum [12]): inactive |
| COc1ccc(-c2cc3nc(NC(C)C)[nH]c(=O)c3s2)cc1 | 27.1 | 0.5 | Ratio CC50/IC50 [5]: 136 |
| CC(C)Nc1nc2c(-c3ccc(F)cc3)csc2c(=O)[nH]1 | > 15.6 | > 5 | – |
| Cc1ccccc1-c1cc2nc(NC(C)(C)C)[nH]c(=O)c2s1 | 4 | 1.7 | Ratio CC50/IC50 [5]: 2 |
| Cc1ccc(-c2cc3nc(NC(C)C)[nH]c(=O)c3s2)cc1 | – | – | Activity (Plasmodium falciparum [12]): inactive |
| CC(C)(C)Nc1nc2ccsc2c(=O)[nH]1 | 8.4 | > 5 | – |
| Cc1ccc(-c2ccc3nc(NC(C)(C)C)[nH]c(=O)c3c2)cc1.Cl | 0.49 | > 5 | Ratio CC50/IC50 [5]: <10.2 |
| CC(C)Nc1nc2c(-c3ccc(Cl)cc3)csc2c(=O)[nH]1 | 7.1 | > 5 | – |
| CCN(CC)c1nc2cc(-c3ccc(C)cc3)sc2c(=O)[nH]1 | – | – | CC50 (HepG2): ND(Insoluble); IC50 (Plasmodium falciparum [2]): ND(Insoluble) |
| Cc1ccc(-c2cc3nc(NCC(C)C)[nH]c(=O)c3s2)cc1 | 21.6 | > 5 | – |
| CC(C)Nc1nc2ccsc2c(=O)[nH]1 | 23.9 | > 5 | – |
